Assay results taken from ChEMBL document CHEMBL1140424, “Charge dependence of cellular uptake and selective antitumor activity of porphyrazines” (J Med Chem, 2005).

Assays:
WI-38 VA13 [1] = assay: Decrease in viability of WI-38 VA13 cells at 100 uM for 72 hrs; assay type: cell-based; details: human, wi-38 va13, 72 h
Outline: (§1)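 Cells were grown to 70% confluence and treated in the dark with pz (12.5, 25, 50, 100 µM) or DMSO vehicle for 72 h. MTT (200 µg) was added for 5 h at 37 °C, solubilised in DMSO, and absorbance read at 540 nm. Viability is relative to DMSO control. Four plates per experiment, at least three experiments, normalised and averaged (≥12 values per condition).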

A549 [2] = assay: Cytotoxicity against A549 tumor cells at 12.5 to 100 uM by MTT assay; assay type: functional, cell-based; details: Homo sapiens; outline: as §1
A549 [3] = assay: Decrease in viability of A549 cells at 50 uM for 72 hrs; assay type: cell-based; details: human, a549, 72 h; outline: as §1
WI-38 VA13 [4] = assay: Decrease in viability of WI-38 VA13 cells at 50 uM for 72 hrs; assay type: cell-based; details: human, wi-38 va13, 72 h; outline: as §1
WI-38 VA13 [5] = assay: Cytotoxicity against human fibroblast-like cell line of embryonic origin WI-38 VA13 at 12.5 to 100 uM by MTT assay; assay type: functional, cell-based; outline: as §1
A549 [6] = assay: Decrease in viability of A549 cells at 100 uM for 72 hrs; assay type: cell-based; details: human, a549, 72 h; outline: as §1
WI-38 VA13 [7] = assay: Percentage increase in growth of WI-38 VA13 cells at 12.5 uM for 72 hrs; assay type: cell-based; details: human, wi-38 va13, 72 h; outline: as §1
A549 [8] = assay: Percentage increase in growth of A549 tumor cells at 12.5 uM for 72 hrs; assay type: cell-based; details: human, a549, 72 h; outline: as §1
WI-38 VA13 [9] = assay: Percentage growth of WI-38 VA13 cells at 25 uM for 72 hrs; assay type: cell-based; details: human, wi-38 va13, 72 h; outline: as §1
A549 [10] = assay: Decrease in viability of A549 cells at 25 uM for 72 hrs; assay type: cell-based; details: human, a549, 72 h; outline: as §1
A549 [11] = assay: Cellular uptake in A549 cells using false-white single-photon confocal microscopy; assay type: ADME, cell-based; details: human
Outline: (§2)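 Cells on glass coverslips grown at 37 °C, 5% CO2 to 60–80% confluence, then treated with pz (50, 25, 12.5, 6.2, 3.1 µM; DMSO stock) in the dark for 24 h. Washed twice with PBS and imaged live in PBS at room temperature. Single-photon excitation at 488 nm, long-pass 505-nm emission filter. Gain set to remove autofluorescence in DMSO-treated controls.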

A549 [12] = assay: Colocalization experiment with LysoTracker green in A549 cells at 100 uM for 24 hrs by false-white two-photon confocal microscopy; details: human, a549, 24 h
A549 [13] = assay: Colocalization experiment with mitotracker green in A549 cells at 100 uM for 24 hrs by false-white two-photon confocal microscopy; details: human, a549, 24 h
A549 [14] = assay: Cellular uptake in A549 cells using false-white single-photon confocal microscopy at 3.1 uM; assay type: ADME, cell-based; details: human, a549, 3.1 µM; outline: as §2

Row | Activity (WI-38 VA13 [7]) [%] | Activity (A549 [8]) [%] | Activity (WI-38 VA13 [9]) [%] | Activity (A549 [11]) | Activity (A549 [12]) | Activity (A549 [13]) | Activity (A549 [14]) | SMILES | Activity (WI-38 VA13 [1]) [%] | Activity (A549 [2]) | Activity (A549 [3]) [%] | Activity (WI-38 VA13 [4]) [%] | Activity (WI-38 VA13 [5]) | Activity (A549 [6]) [%] | Activity (A549 [10]) [%]
1 | – | – | – | – | – | – | – | CC(C)Oc1ccc(OC(C)C)c2c1-c1nc3nc([nH]c4nc(nc5[nH]c(nc-2n1)c(SCCOCC[n+]1ccccc1)c5SCCOCC[n+]1ccccc1)-c1c(OC(C)C)ccc(OC(C)C)c1-4)C(SCCOCC[n+]1ccccc1)=C3SCCOCC[n+]1ccccc1 | 70 | Toxic | 10 | 20 | Toxic | 70 | –
2 | 10 | 10 | 10 | – | – | – | – | CC(C)Oc1ccc(OC(C)C)c2c1-c1nc3nc([nH]c4nc(nc5[nH]c(nc-2n1)c(SCCCC(=O)O)c5SCCCC(=O)O)-c1c(OC(C)C)ccc(OC(C)C)c1-4)C(SCCCC(=O)O)=C3SCCCC(=O)O | – | – | 80 | 10 | – | 80 | 40
3 | – | – | – | Active | Not Active | Active | Active | CC(C)Oc1ccc(OC(C)C)c2c1-c1nc3nc(nc4[nH]c(nc5[nH]c(nc-2n1)c(SCCOCCOCCO)c5SCCOCCOCCO)c1c(OC(C)C)ccc(OC(C)C)c41)C(SCCOCCOCCO)=C3SCCOCCOCCO | – | Toxic | 40 | – | Toxic | – | –
